The M2OR odorant receptor database
Numbering of substitutions follows the chain as printed.

molecular target: T1, OR1A2 (Homo sapiens) (UniProt Q9Y585); conditions: stereoisomer not certain
T1 sequence (whole entry): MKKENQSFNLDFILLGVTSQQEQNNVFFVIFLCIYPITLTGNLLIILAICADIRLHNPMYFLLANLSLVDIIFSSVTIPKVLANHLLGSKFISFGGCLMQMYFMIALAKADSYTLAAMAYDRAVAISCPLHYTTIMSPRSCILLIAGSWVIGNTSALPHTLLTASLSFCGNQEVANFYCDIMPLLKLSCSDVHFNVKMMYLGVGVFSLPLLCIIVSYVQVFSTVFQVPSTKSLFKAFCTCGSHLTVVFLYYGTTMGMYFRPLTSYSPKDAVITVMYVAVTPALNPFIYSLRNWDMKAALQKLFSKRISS
Procedure, shortened: (§1)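 Transient luciferase assays in mammalian cell lines were common, though methods varied by source. The values come from published papers and their supplementary material, with extra details from the original authors when needed. Responsive refers to a measured signal the original authors judged statistically different from baseline, and non-responsive (inactive) to the remainder.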
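Also: active if original authors judged signal statistically different from baseline.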

| SMILES | odorant receptor agonist call |
| --- | --- |
| CCCCCC(=O)C(C)C(C)=O (stereo not given) | inactive |
| CCC(S)C(C)CO (stereo not given) | inactive |
| CCCCCC(S)C(C)CO (stereo not given) | inactive |
| Cc1cnc(C)c(C)n1 | inactive |
| CCCC(S)CCOC(C)=O (stereo not given) | inactive |
| CC1=C(O)C(=O)C(C)O1 (stereo not given) | inactive |
| CCC1OC(C)=C(O)C1=O (stereo not given) | inactive |
| CC1CCCCCCCCCCCCC(=O)C1 (stereo not given) | inactive |
| CC(=O)c1c(C)c([N+](=O)[O-])c(C(C)(C)C)c([N+](=O)[O-])c1C | inactive |
| CCCCCCC=CCCC=O | inactive |
| CCC1OC(=O)C(O)=C1C (stereo not given) | inactive |
| CCCCC(S)C(C)CO (stereo not given) | active |
| CC1=C(O)C(=O)OC1C (stereo not given) | inactive |
| CC(CO)CS (stereo not given) | inactive |
| CC1=NC(C)C(C)S1 (stereo not given) | inactive |

test system: T2, OR1A2 G256C W293C; conditions: stereoisomer not certain
T2 sequence (whole entry): T1 sequence (whole entry) with G256C, W293C
Procedure, shortened: as §1

| SMILES | odorant receptor agonist call |
| --- | --- |
| Cc1cnc(C)c(C)n1 | inactive |
| CCCC(S)CCOC(C)=O (stereo not given) | inactive |
| CC1=C(O)C(=O)C(C)O1 (stereo not given) | inactive |
| CCC1OC(C)=C(O)C1=O (stereo not given) | inactive |
| CCCCCCC=CCCC=O | inactive |
| CCC1OC(=O)C(O)=C1C (stereo not given) | inactive |
| CC1=C(O)C(=O)OC1C (stereo not given) | inactive |
| CC1=NC(C)C(C)S1 (stereo not given) | inactive |

test system: T3, OR1B1; conditions: stereoisomer not certain
T3 sequence (whole entry): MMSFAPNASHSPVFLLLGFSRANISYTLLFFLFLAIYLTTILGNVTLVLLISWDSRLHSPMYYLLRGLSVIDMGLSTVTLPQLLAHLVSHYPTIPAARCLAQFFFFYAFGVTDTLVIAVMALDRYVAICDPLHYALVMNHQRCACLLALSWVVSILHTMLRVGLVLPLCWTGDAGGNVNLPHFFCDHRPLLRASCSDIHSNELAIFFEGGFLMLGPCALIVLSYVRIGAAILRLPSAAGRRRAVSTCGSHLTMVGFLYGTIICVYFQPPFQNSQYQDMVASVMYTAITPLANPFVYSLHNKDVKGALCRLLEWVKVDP
Procedure, shortened: as §1

| SMILES | odorant receptor agonist call |
| --- | --- |
| CCCCCC(=O)C(C)C(C)=O (stereo not given) | inactive |
| CCC(S)C(C)CO (stereo not given) | inactive |
| CCCCCC(S)C(C)CO (stereo not given) | inactive |
| Cc1cnc(C)c(C)n1 | inactive |
| CCCC(S)CCOC(C)=O (stereo not given) | inactive |
| CC1=C(O)C(=O)C(C)O1 (stereo not given) | inactive |
| CCC1OC(C)=C(O)C1=O (stereo not given) | inactive |
| CC1CCCCCCCCCCCCC(=O)C1 (stereo not given) | inactive |
| CC(=O)c1c(C)c([N+](=O)[O-])c(C(C)(C)C)c([N+](=O)[O-])c1C | inactive |
| CCCCCCC=CCCC=O | inactive |
| CCC1OC(=O)C(O)=C1C (stereo not given) | inactive |
| CCCCC(S)C(C)CO (stereo not given) | inactive |
| CC1=C(O)C(=O)OC1C (stereo not given) | inactive |
| CC(CO)CS (stereo not given) | inactive |
| CC1=NC(C)C(C)S1 (stereo not given) | inactive |

molecular target: T4, OR1C1 (Homo sapiens) (UniProt Q15619); conditions: stereoisomer not certain
T4 sequence (whole entry): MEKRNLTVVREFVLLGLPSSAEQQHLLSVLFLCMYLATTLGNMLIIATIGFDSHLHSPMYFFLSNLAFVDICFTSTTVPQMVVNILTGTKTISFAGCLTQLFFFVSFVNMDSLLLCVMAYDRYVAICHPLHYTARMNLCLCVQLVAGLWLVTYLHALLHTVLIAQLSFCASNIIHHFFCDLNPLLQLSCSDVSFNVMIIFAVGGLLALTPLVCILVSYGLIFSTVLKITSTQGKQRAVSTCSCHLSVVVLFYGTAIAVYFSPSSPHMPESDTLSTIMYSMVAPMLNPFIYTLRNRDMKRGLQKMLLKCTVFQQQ
Procedure, shortened: as §1

| SMILES | odorant receptor agonist call |
| --- | --- |
| CCCCCC(=O)C(C)C(C)=O (stereo not given) | inactive |
| CCC(S)C(C)CO (stereo not given) | inactive |
| CCCCCC(S)C(C)CO (stereo not given) | inactive |
| Cc1cnc(C)c(C)n1 | inactive |
| CCCC(S)CCOC(C)=O (stereo not given) | inactive |
| CC1=C(O)C(=O)C(C)O1 (stereo not given) | inactive |
| CCC1OC(C)=C(O)C1=O (stereo not given) | inactive |
| CC1CCCCCCCCCCCCC(=O)C1 (stereo not given) | inactive |
| CC(=O)c1c(C)c([N+](=O)[O-])c(C(C)(C)C)c([N+](=O)[O-])c1C | inactive |
| O=c1ccc2ccccc2o1 | active |
| CCCCCCC=CCCC=O | inactive |
| CCC1OC(=O)C(O)=C1C (stereo not given) | inactive |
| CCCCC(S)C(C)CO (stereo not given) | inactive |
| CC1=C(O)C(=O)OC1C (stereo not given) | inactive |
| CC(CO)CS (stereo not given) | inactive |
| CC1=NC(C)C(C)S1 (stereo not given) | inactive |

molecular target: T5, OR1D2 (Homo sapiens) (UniProt P34982); conditions: stereoisomer not certain
T5 sequence (whole entry): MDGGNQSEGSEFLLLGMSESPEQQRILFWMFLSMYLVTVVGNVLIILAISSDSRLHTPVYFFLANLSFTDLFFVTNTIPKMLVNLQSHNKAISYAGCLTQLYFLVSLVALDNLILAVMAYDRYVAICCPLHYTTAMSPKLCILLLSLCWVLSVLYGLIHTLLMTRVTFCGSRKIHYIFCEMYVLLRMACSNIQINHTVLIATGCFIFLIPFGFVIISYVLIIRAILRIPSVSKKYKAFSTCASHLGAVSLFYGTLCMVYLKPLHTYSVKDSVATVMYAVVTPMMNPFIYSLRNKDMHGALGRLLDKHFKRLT
Procedure, shortened: as §1

| SMILES | odorant receptor agonist call |
| --- | --- |
| CC(CC=O)c1ccccc1 (stereo not given) | active |
| CCCCCC(=O)C(C)C(C)=O (stereo not given) | inactive |
| CCC(S)C(C)CO (stereo not given) | inactive |
| CCCCCC(S)C(C)CO (stereo not given) | inactive |
| Cc1cnc(C)c(C)n1 | inactive |
| O=C(O)CCc1ccccc1 | inactive |
| CCCC(S)CCOC(C)=O (stereo not given) | inactive |
| CC(C=O)Cc1ccc(C(C)C)cc1 (stereo not given) | active |
| CC1=C(O)C(=O)C(C)O1 (stereo not given) | inactive |
| CCC1OC(C)=C(O)C1=O (stereo not given) | inactive |
| CC=Cc1ccc(OC)cc1 | inactive |
| CC(C=O)Cc1ccc(C(C)(C)C)cc1 (stereo not given) | inactive |
| O=CCCCCc1ccccc1 | inactive |
| O=CCCc1ccccc1 | active |
| O=CCCCc1ccccc1 | active |
| CCCCCCC=CCCC=O | inactive |
| CCC1OC(=O)C(O)=C1C (stereo not given) | inactive |
| CCc1ccc(CC(C)(C)C=O)cc1 | active |
| CCCCC(S)C(C)CO (stereo not given) | inactive |
| CC(C)(C)c1ccc(OCC=O)cc1 | active |
| CC(CCO)c1ccccc1 (stereo not given) | inactive |
| COc1ccc(CC(C)C=O)cc1 (stereo not given) | active |
| CC1=C(O)C(=O)OC1C (stereo not given) | inactive |
| CC(CO)CS (stereo not given) | inactive |
| CC1=NC(C)C(C)S1 (stereo not given) | inactive |
| CC(C)c1ccccc1 | inactive |
